This is an account of results in ChEMBL document CHEMBL1152770, “Inhibitors of hepatitis C virus polymerase: synthesis and biological characterization of unsymmetrical dialkyl-hydroxynaphthalenoyl-benzothiadiazines” (J Med Chem, 2009).

Format in all cases: ADME, organism-based
What all share (set-up): dose 5 mg/kg, route oral

Data set [1] in a line: Plasma concentration in rat at 5 mg/kg, po after 6 hrs. The method, boiled down: (§1)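 Vehicle DMSO:PEG400 (10:90, v/v). Dosing at 5 mg/kg in rat and monkey; dog 5 mg/kg or 2.5 mg/kg. Protein precipitation with acetonitrile, then LC-MS/MS in negative-ion MRM (m/z 516.2→437.0) against spiked standards with internal standard.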
Data set [2] in a line: Drug level in rat liver at 5 mg/kg, po after 12 hrs. The note with it: read-out: Drug uptake. Put shortly:
(§2)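 Rats dosed orally at 5 mg/kg, four groups, sacrificed at 6 and 12 h. Plasma and liver homogenate extracted by acetonitrile protein precipitation with internal standard and quantified by LC-MS (negative-ion MRM). Liver/plasma ratio taken from the two concentrations.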

Data set [3] can be described thus: Plasma concentration in rat at 5 mg/kg, po after 12 hrs. Put shortly:
as §1

A short description of data set [4]: Ratio of drug level in liver to plasma in rat at 5 mg/kg, po after 6 hrs. Put shortly:
as §2

A short description of data set [5]: Drug level in rat liver at 5 mg/kg, po after 6 hrs. The note with it: read-out: Drug uptake. Put shortly: as §2
Data set [6] in a line: Ratio of drug level in liver to plasma in rat at 5 mg/kg, po after 12 hrs. Put shortly: as §2

By Kp is commonly meant the ratio of the level in a tissue or fluid to that in plasma or blood. Turning to `CC(C)CC[C@@]1(C)C(=O)C(C2=NS(=O)(=O)c3cc(NS(C)(=O)=O)ccc3N2)=C(O)c2ccccc21`, the concentration at 6 h in data set [1] was 445 nM; in data set [5], 3800 ng/g. Besides, the concentration at 12 h in data set [2] is 1430 ng/g; in data set [3], 135 nM. In addition, the Kp at 6 h in data set [4] was determined as 17. The Kp at 12 h in data set [6] came to 20.
